Data set [1] relates to Mus musculus. Kind of data set: Toxicity in male Swiss-Webster mouse assessed as weight loss at cumulative dose of 200 mg/kg, ip measured after 48 hrs. Details: dose 200 mg/kg, route intraperitoneal. The format is organism-based. The note with it: in vivo. The gist of the method:
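Acute toxicity in 8–10-week-old Swiss Webster mice. i.p. injections every 2 h of 5, 15, 30, 50 and 100 mg/kg (cumulative 200 mg/kg) on day 1. Toxic and subtoxic signs inspected on days 2 and 3 per OECD guidelines; outcome read 48 h after injection.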

For data set [2], the system named is Trypanosoma cruzi. Kind of data set: Antitrypanosomal activity against Trypanosoma cruzi Columbian bloodstream forms infected in C3H mouse assessed as decrease in cardiac parasite load at 100 mg/kg/day, ip administered 5 days postinfection for 10 consecutive days measured after 43 days. The format is functional. Further details: scale not given: the % may be the effect or the level left. To be noted: route intraperitoneal. Summed up: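 Male C3H/He mice infected i.p. with 5 × 10^3 Colombian strain bloodstream forms, given 100 mg/kg/day i.p. daily for 10 days. At 43 dpi, H&E-stained 3 μm heart sections scored for amastigote nests and infiltrates (>10 mononuclear cells) over at least 100 fields. Three sections each from at least three mice.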

Data set [3] deals with Trypanosoma cruzi. Kind of data set: Antitrypanosomal activity against Trypanosoma cruzi Columbian bloodstream forms infected in C3H mouse assessed as decrease in parasite load in 25 mg/kg/day, po administered 5 days postinfection for 10 consecutive days measured after 120 days. The format is functional, organism-based.
Data set [4] in a line: Toxicity in […] mouse assessed as mortality at cumulative dose of 100 mg/kg, ip measured after 48 hrs. The class given is organism-based. Details: dose 100 mg/kg, route intraperitoneal. To be noted: in vivo, read-out: Activity. Summed up:
(§1)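 Uninfected 8–10-week-old female and male Swiss Webster and C3H/He (H-2k) mice injected i.p. on day 1 every 2 h with escalating doses: 5, 15, 30, 50 and 100 mg/kg (cumulative 20, 50, 100, 200 mg/kg). Toxic and subtoxic signs inspected on days 2–3 per OECD guidelines; tolerated dose set at 48 h.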

Data set [5] deals with Trypanosoma cruzi. Kind of data set: Antitrypanosomal activity against Trypanosoma cruzi Columbian bloodstream forms infected in C3H mouse assessed as decrease in parasite load at 100 mg/kg/day, ip administered 5 days postinfection for 10 consecutive days measured after 31 days. The class given is functional. Details: scale not given: the % may be the effect or the level left. The note with it: route intraperitoneal. The gist of the method:
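C3H/He mice infected i.p. with 10^3 or 5 × 10^3 Colombian strain bloodstream forms. Treated daily for 10 days with 0.1 ml i.p. or by gavage, reference drug given by gavage. Parasitemia measured by the Pizzi-Brener method; n ≥ 6 parasitemic mice per group.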

In data set [6] the test system is Mus musculus. Nature of the data set: Toxicity in male Swiss-Webster mouse assessed as mortality at cumulative dose of 200 mg/kg, ip measured after 48 hrs. The class given is organism-based. Details: dose 200 mg/kg, route intraperitoneal. The note with it: in vivo. Summed up: as §1
Data set [7] has as its system Trypanosoma cruzi. Kind of data set: Antitrypanosomal activity against Trypanosoma cruzi 956 epimastigotes after 24 hrs by light microscopy. The format is functional, organism-based. To be noted: Trypanosoma cruzi, 956, 24 h. The gist of the method: (§2)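 Epimastigotes from 5-day exponential cultures, 5 × 10^6 parasites/ml in LIT medium, incubated at 28°C up to 96 h with DB766 0 to 32 μM or Bz 0 to 250 μM. Counted daily in a Neubauer chamber. IC50 averaged from at least three determinations in duplicate.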

For data set [8], the system named is Trypanosoma cruzi. Kind of data set: Antitrypanosomal activity against Trypanosoma cruzi 875 epimastigotes after 24 hrs by light microscopy. The format is functional, organism-based. The note with it: Trypanosoma cruzi, 875, 24 h. The gist of the method: as §2
The test system of data set [9] is Trypanosoma cruzi. Nature of the data set: Antitrypanosomal activity against Trypanosoma cruzi Y bloodstream forms infected in Swiss-Webster mouse assessed as survival of mouse at 25 mg/kg/day, ip administered 8 days postinfection measured on day 120. The class given is functional, organism-based. Summed up: (§3)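 Male Swiss mice infected i.p. with 10^4 Y strain bloodstream forms. Given 0.2 ml i.p. at 5 and 8 dpi, or daily for 10 days from 5 dpi; reference drug given by gavage. Parasitemia measured by the Pizzi-Brener method, cumulative mortality checked daily to 120 dpi, n ≥ 6 per group.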

Data set [10] deals with Trypanosoma cruzi. Nature of the data set: Antitrypanosomal activity against bloodstream forms of Trypanosoma cruzi YuYu after 24 hrs by light microscopy in presence of 50% mouse blood. The class given is functional, organism-based. The gist of the method: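 Bloodstream trypomastigotes kept at 4°C for 24 h in freshly isolated 50% mouse blood with serial dilutions (up to 32 μM). Motile live parasites counted in a Neubauer chamber by light microscopy; IC50 calculated as concentration reducing parasite number by 50%.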

The subject of data set [11] is Trypanosoma cruzi. Nature of the data set: Antitrypanosomal activity against Trypanosoma cruzi Columbian bloodstream forms infected in C3H mouse assessed as decrease in parasite load at 25 mg/kg/day, ip administered 21 days postinfection measured on day 44. The class given is functional. Further details: scale not given: the % may be the effect or the level left. To be noted: route intraperitoneal. The gist of the method:
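C3H/He mice infected i.p. with 10^2 Colombian strain bloodstream forms. Treatment started at parasitemia onset (21 dpi) with daily doses for 10 treatments, 0.1 ml i.p. Parasitemia measured by the Pizzi-Brener method; n ≥ 6 parasitemic mice per group.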

Data set [12] deals with Trypanosoma cruzi. Kind of data set: Antitrypanosomal activity against Trypanosoma cruzi Y bloodstream forms infected in Swiss-Webster mouse assessed as survival of mouse at 50 mg/kg/day, ip p administered 5 days postinfection for 10 consecutive days measured on day 120. The class given is functional, organism-based. The gist of the method: as §3
Data set [13] relates to Trypanosoma cruzi. Nature of the data set: Antitrypanosomal activity against bloodstream forms of Trypanosoma cruzi Y after 24 hrs by light microscopy. The format is functional, organism-based. The gist of the method: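 Bloodstream trypomastigotes from infected Swiss mice at peak parasitemia, 5.0 × 10^6 cells/ml in RPMI 1640 with 5% FBS. Exposed at 37°C to serial dilutions from 0 to 32 μM. Motile live parasites counted by light microscopy in a Neubauer chamber, then IC50 calculated.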

Data set [14] is described as follows: Cardiotoxicity against Swiss-Webster mouse cardiomyocytes assessed as creatine kinase cardiac isotype level by MTT assay. The class given is toxicity, Heart, Cardiomyocyte. The note with it: read-out: LC50 (the source's name). Summed up: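 Embryonic cardiomyocytes from Swiss mice, uninfected, exposed to 0 to 96 μM in DMEM at 37°C. Viability followed by CK-MB released into culture supernatant, alongside light-microscopy checks of morphology and spontaneous contraction; assays at least three times in duplicate.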

In data set [15] the test system is Trypanosoma cruzi. Kind of data set: Antitrypanosomal activity against Trypanosoma cruzi Y infected in Swiss-Webster mouse assessed as decrease in parasite-induced weight loss at 100 mg/kg/day, ip administered 5 days post-infection for 10 consecutive days measured on day 120. The format is functional, organism-based. Summed up:
(§4)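 Body weight of infected, treated mice followed from 0 to 120 dpi.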

Data set [16] has as its system Trypanosoma cruzi. Kind of data set: Antitrypanosomal activity against Trypanosoma cruzi Columbian bloodstream forms infected in C3H mouse assessed as reduction in parasite-induced weight loss at 100 mg/kg/day, po administered 5 days postinfection for 10 consecutive days measured after 120 days. The format is functional, organism-based. Summed up:
as §4

Data set [17] has as its system Trypanosoma cruzi. Nature of the data set: Antitrypanosomal activity against Trypanosoma cruzi Y infected in Swiss-Webster mouse assessed as decrease in parasite-induced weight loss at 100 mg/kg/day, po administered 5 days post-infection for 10 consecutive days measured on day 120. The class given is functional, organism-based. The gist of the method:
as §4

The test system of data set [18] is Trypanosoma cruzi. Kind of data set: Antitrypanosomal activity against Trypanosoma cruzi Y bloodstream forms infected in Swiss-Webster mouse assessed as decrease in parasite load at 25 mg/kg/day, ip administered 5 days postinfection for 10 consecutive days measured after 8 days. The class given is functional. Details: scale not given: the % may be the effect or the level left. To be noted: route intraperitoneal. The gist of the method: as §3

The test system of data set [19] is Trypanosoma cruzi. Kind of data set: Antitrypanosomal activity against Trypanosoma cruzi Y bloodstream forms infected in Swiss-Webster mouse assessed as reduction in parasite-induced weight loss in mouse at 100 mg/kg/day, po administered 5 days postinfection for 10 consecutive days measured on day 120. The class given is functional, organism-based. The gist of the method:
as §4

The test system of data set [20] is Trypanosoma cruzi. Kind of data set: Antitrypanosomal activity against bloodstream forms of Trypanosoma cruzi Y infected in Swiss mouse cardiomyocytes assessed as parasite crista dilation at 10 ug/ml after 2 hrs by transmission electron microscopy. The class given is functional, organism-based. The gist of the method: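 Y-strain bloodstream trypomastigotes treated 2 to 24 h at 37°C. Fixed 60 min at 4°C in 2.5% glutaraldehyde in 0.1 M cacodylate, pH 7.2. Postfixed 1 h at 4°C in 1% OsO4 with 0.8% potassium ferricyanide. Acetone-dehydrated, Epon-embedded, sections stained with uranyl acetate and lead citrate, ultrastructure examined by TEM.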

Calls of active or inactive are those of the source. No cut-off for these calls is given here.

As for `CC(C)Oc1cc(NC(=N)c2ccccn2)ccc1-c1ccc(-c2ccc(NC(=N)c3ccccn3)cc2OC(C)C)o1`, the Activity with Mus musculus [1] is 10%; with Trypanosoma cruzi [2], 95%; with Trypanosoma cruzi [5] it was 100%; in the data set on Mus musculus [6] it was “Non-toxic”; in the data set on Trypanosoma cruzi [11] it was 73%; with Trypanosoma cruzi [18] it was 88%. Moreover, the outcome in the data set with Trypanosoma cruzi [3], in the data set on Trypanosoma cruzi [15], in the data set on Trypanosoma cruzi [16] and in the data set on Trypanosoma cruzi [17] was inactive. Also, the mortality at 48 h in data set [4] is 80%. Moreover, the half-maximal inhibitory concentration (IC50) in the data set on Trypanosoma cruzi [7] is 160 nM; in the data set on Trypanosoma cruzi [8], 60 nM; in the data set on Trypanosoma cruzi [10], 820 nM; with Trypanosoma cruzi [13], 110 nM. Moreover, the concentration for an effect of 90% (IC90) in the data set with Trypanosoma cruzi [7] was determined as 320 nM; in the data set on Trypanosoma cruzi [8], 240 nM. Further, the result in the data set with Trypanosoma cruzi [9], in the data set with Trypanosoma cruzi [12], in the data set on Trypanosoma cruzi [19] and with Trypanosoma cruzi [20] was Active. In data set [14], the CC50 was over 10600 nM.

(Values after ChEMBL document CHEMBL1649306, “Arylimidamide DB766, a potential chemotherapeutic candidate for Chagas' disease treatment” (Antimicrob Agents Chemother, 2010).)
